Data as given in BindingDB's records for doi:10.1021/jm00096a020 (University of California, 1992).
Where “and” joins values, the source holds several entries; their conditions need not be identical. Identical values can stand only once.

Legend:
[1] = target: T1, Human immunodeficiency virus type 1 protease (Human immunodeficiency virus 1, UniProt Q72874); assay: ChEBML_79800
Excerpt: (§1) Inhibitory concentration against HIV-1 protease in the absence of DMSO

[2] = target: T1, Human immunodeficiency virus type 1 protease; assay: Inhibition of HIV-1 protease in 10% fetal calf serum(FCS)
In short: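 COS A6 cells, which constitutively release viral capsids, were exposed to inhibitor in Dulbecco's PBS for 15 min. An equal volume of medium with 10% FCS plus inhibitor was then added and incubation continued for 3.75 h. Capsids were isolated from the supernatant, and polyprotein processing was scored as p24 by ELISA.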

Pol polyprotein [3] = target: T2, Pol polyprotein (Human immunodeficiency virus 2, UniProt P88142); assay: ChEBML_159124
Excerpt: (§2) Inhibition of HIV-2 protease in 5%DMSO

[4] = target: T1, Human immunodeficiency virus type 1 protease; assay: as §1
In short: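 The water-soluble dipotassium salt was tested against aspartyl proteases with no DMSO present, and IC50 values were determined.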

[5] = target: T1, Human immunodeficiency virus type 1 protease; assay: Inhibition of HIV-1 protease in 5%DMSO
In short: (§3)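 Purified recombinant HIV PR activity was followed by cleavage of a decapeptide substrate. Incubation was 30–45 min at 37 °C, and hydrolysis products were quantified by HPLC.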

[6] = target: T1, Human immunodeficiency virus type 1 protease; assay: Binding affinity against HIV-1 protease
In short: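 Purified recombinant HIV-1 protease (6 × 10^-4 mg/mL) preincubated 1 min with inhibitor in 50 mM sodium acetate pH 5.5, 1 mM DTT, 1 mM EDTA, 1 M NaCl. Decapeptide substrate then added, 30–45 min at 37 °C. Activity read by HPLC quantitation of hydrolysis products. Inhibition plotted as a Dixon plot at several substrate concentrations.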

HIV-2 protease [7] = assay: ChEBML_158058
Excerpt: In vitro Inhibitory activity against HIV-2 protease in the presence of 5%DMSO

HIV-1 protease = assay: Inhibitory concentration against HIV-1 protease
In short: as §3

Pol polyprotein [8] = target: T2, Pol polyprotein; assay: as §2
In short: as §3

HIV-2 protease [9] = assay: Inhibitory concentration against HIV-2 protease
In short: as §3

[10] = target: HIV-2 protease (Human immunodeficiency virus 2); assay: Inhibitory concentration against HIV-2 protease in the absence of DMSO
[11] = target: HIV-2 protease (Human immunodeficiency virus 2); assay: In vitro Inhibitory activity against HIV-2 protease in the presence of 5%DMSO

T2 sequence (P88142 whole entry): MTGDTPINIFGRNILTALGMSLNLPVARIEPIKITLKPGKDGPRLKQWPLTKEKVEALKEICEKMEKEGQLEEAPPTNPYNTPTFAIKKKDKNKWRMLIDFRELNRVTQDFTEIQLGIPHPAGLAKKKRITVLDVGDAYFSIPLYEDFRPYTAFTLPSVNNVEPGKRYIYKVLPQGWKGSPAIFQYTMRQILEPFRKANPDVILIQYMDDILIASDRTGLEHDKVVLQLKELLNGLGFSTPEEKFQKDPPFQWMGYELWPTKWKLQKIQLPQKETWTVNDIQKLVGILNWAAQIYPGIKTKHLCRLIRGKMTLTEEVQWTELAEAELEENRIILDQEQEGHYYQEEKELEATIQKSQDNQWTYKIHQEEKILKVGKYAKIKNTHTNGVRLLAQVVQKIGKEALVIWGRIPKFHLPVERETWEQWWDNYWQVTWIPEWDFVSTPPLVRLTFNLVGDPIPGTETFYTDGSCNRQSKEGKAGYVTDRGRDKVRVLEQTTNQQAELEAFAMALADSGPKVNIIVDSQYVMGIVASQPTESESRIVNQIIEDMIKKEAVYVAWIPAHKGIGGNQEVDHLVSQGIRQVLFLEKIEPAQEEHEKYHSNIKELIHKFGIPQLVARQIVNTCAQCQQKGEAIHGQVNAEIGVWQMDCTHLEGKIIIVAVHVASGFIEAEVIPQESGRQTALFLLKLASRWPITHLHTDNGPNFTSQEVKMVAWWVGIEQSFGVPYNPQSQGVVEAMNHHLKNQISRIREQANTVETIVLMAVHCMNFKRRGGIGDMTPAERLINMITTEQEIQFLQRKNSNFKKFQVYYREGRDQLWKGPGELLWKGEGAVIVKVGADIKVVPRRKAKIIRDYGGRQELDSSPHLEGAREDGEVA

Compound	IC50 [1]	IC50 [2]	IC50 (Pol polyprotein [3])	IC50 [4]	IC50 [5]	Ki [6]	IC50 (HIV-2 protease [7])	IC50 (HIV-1 protease)	IC50 (Pol polyprotein [8])	IC50 (HIV-2 protease [9])	IC50 [10]	IC50 [11]
CC1=C(CCC(=O)O)/C2=C/c3c(CCC(=O)O)c(C)c4[n]3[Co][n]3/c(c(C)c(C(COC(=O)C5=CC5)OC(=O)C5=CC5)/c3=C/C3=NC(=C\4)/C(C(COC(=O)C4=CC4)OC(=O)C4=CC4)=C3C)=C\C1=N2 (stereo not drawn)	2250 nM	25000 nM	1500 nM									
CC1=C(CCC(=O)O)/C2=C/c3c(CCC(=O)O)c(C)c4[n]3[Cu][n]3/c(c(C)c(C(COC(=O)C5=CC5)OC(=O)C5=CC5)/c3=C/C3=NC(=C\4)/C(C(COC(=O)C4=CC4)OC(=O)C4=CC4)=C3C)=C\C1=N2 (stereo not drawn)		> 70000 nM	2200 nM	725 nM	975 nM	140 nM	470 nM					
CC1=C(CCC(=O)O)c2cc3nc(cc4[nH]c(cc5[nH]c(cc1n2)c(C)c5C(COC(=O)C1=CC1)OC(=O)C1=CC1)c(C)c4C(COC(=O)C1=CC1)OC(=O)C1=CC1)C(C)=C3CCC(=O)O (stereo not drawn)		25000 nM and > 150000 nM	700 nM		185 nM			50 nM	700 nM	230 nM		
CC1=C(CCC(=O)O)c2cc3nc(cc4[nH]c(cc5[nH]c(cc1n2)c(C)c5C(COC(=O)C1=CCC1)OC(=O)C1=CCC1)c(C)c4C(COC(=O)C1=CCC1)OC(=O)C1=CCC1)C(C)=C3CCC(=O)O (stereo not drawn)		10000 nM					550 nM					
CC1=C(CCC(=O)O)/C2=C/c3c(CCC(=O)O)c(C)c4[n]3[Mn][n]3/c(c(C)c(C(COC(=O)C5=CC5)OC(=O)C5=CC5)/c3=C/C3=NC(=C\4)/C(C(COC(=O)C4=CC4)OC(=O)C4C=C4)=C3C)=C\C1=N2 (stereo not drawn)		65000 nM		100 nM	400 nM	85 nM					700 nM	1200 nM
